# According to ChEMBL document CHEMBL1152327, “Cucurbitane-type triterpenoids from the stems of Cucumis melo” (J Nat Prod, 2009):
# Active and inactive are the calls of the source. The rule behind the calls is not given here.
# Key:
# [1] = test system: A549; experiment: Cytotoxicity against human A549 cells upto 10 uM after 72 hrs by SRB assay; format: functional, cell-based
# Procedure, shortened: (§1)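 A549/ATCC (human non-small-cell lung) or BEL-7402 (human hepatocellular) cells plated 24 h before treatment, then continuously exposed to a range of concentrations for 72 h. Cells fixed and stained with sulforhodamine B, bound dye solubilized in 10 mM Tris, absorbance read at 565 nm. IC50 derived.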
# [2] = test system: Bel-7402; experiment: Cytotoxicity against human Bel7402 cells upto 10 uM after 72 hrs by SRB assay; format: functional, cell-based; procedure, shortened: as §1
# [3] = target: Signal transducer and activator of transcription 3 (Homo sapiens) (UniProt P40763); experiment: Inhibition of STAT3 upto 10 uM by Western blotting
# Signal transducer and activator of transcription 3 (Homo sapiens), sequence (P40763 whole entry): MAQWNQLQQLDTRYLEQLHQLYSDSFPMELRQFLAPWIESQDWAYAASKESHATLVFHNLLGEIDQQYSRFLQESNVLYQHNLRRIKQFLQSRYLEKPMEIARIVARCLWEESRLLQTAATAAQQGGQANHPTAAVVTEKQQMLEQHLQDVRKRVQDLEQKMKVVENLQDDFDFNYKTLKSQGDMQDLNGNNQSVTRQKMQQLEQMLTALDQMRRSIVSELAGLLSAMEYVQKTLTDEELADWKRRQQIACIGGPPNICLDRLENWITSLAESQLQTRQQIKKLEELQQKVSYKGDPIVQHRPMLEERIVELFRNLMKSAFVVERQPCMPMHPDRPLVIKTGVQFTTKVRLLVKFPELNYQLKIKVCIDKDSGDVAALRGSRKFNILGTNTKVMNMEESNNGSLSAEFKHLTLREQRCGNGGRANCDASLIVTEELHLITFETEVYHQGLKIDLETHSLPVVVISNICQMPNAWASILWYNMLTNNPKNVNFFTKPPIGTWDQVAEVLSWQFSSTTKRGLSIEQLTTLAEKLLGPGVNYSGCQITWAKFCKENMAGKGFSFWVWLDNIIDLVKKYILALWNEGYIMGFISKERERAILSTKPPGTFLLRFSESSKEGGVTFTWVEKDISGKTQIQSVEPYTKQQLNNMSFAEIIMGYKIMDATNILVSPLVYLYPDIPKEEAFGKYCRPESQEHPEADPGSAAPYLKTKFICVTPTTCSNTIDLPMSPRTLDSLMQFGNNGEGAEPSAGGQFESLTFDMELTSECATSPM
# Procedure, shortened: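 Phosphotyrosine Stat3 levels in treated cells, tested up to 10 µM. Cells washed in ice-cold PBS, lysed in SDS sample buffer, equal protein run on SDS-PAGE and transferred to PVDF. Blots blocked in 5% nonfat milk/TBST, then phospho-Stat3 and β-tubulin antibodies at 4 °C overnight, secondary 2 h room temperature, ECL detection. IC50 derived.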
# [4] = test system: A549; experiment: Cytotoxicity against human A549 cells after 72 hrs by SRB assay; format: functional, cell-based; settings: A549, 72 h; procedure, shortened: as §1
# [5] = test system: Bel-7402; experiment: Cytotoxicity against human Bel7402 cells after 72 hrs by SRB assay; format: functional, cell-based; settings: Bel-7402, 72 h; procedure, shortened: as §1
SMILES,Activity [1],Activity [2],inhibition [3],IC50 [4] [nM],IC50 [5] [nM]
CC(=O)OC(C)(C)CCC(=O)[C@](C)(O)[C@H]1[C@H](O)C[C@@]2(C)[C@@H]3[C@@H](O)C=C4[C@@H](C[C@H](O)C(=O)C4(C)C)[C@]3(C)C(=O)C[C@]12C,inactive,inactive,inactive,–,–
C/C(=C\C(O)C[C@](C)(O)[C@H]1[C@H](O)C[C@@]2(C)[C@@H]3CC=C4[C@@H](C[C@H](O)C(=O)C4(C)C)[C@]3(C)C(=O)C[C@]12C)CO (some centres not stated),inactive,inactive,inactive,–,–
CC1(C)C(=O)[C@@H](O)C[C@@H]2C1=CC[C@@H]1[C@@]2(C)C(=O)C[C@]2(C)[C@@H]([C@@](C)(O)C(=O)CC(O)C(C)(C)O)[C@H](O)C[C@@]12C (some centres not stated),inactive,inactive,inactive,–,–
CC(C)(O)CCC(=O)[C@](C)(O)[C@H]1[C@H](O)C[C@@]2(C)[C@@H]3CC=C4[C@@H](C[C@H](O)C(=O)C4(C)C)[C@]3(CO)C(=O)C[C@]12C,inactive,inactive,inactive,–,–
C/C(=C\[C@@H]1C[C@](C)(O)[C@H]2[C@@H](C[C@@]3(C)[C@@H]4[C@@H](O)C=C5[C@@H](C[C@H](O[C@@H]6O[C@H](CO)[C@@H](O)[C@H](O)[C@H]6O)[C@H](O)C5(C)C)[C@]4(C)C(=O)C[C@]23C)O1)CO,inactive,inactive,inactive,–,–
CC(C)=CCC[C@@H](C)[C@H]1CC[C@@]2(C)[C@@H]3CC=C4[C@H](CCCC4(C)C)[C@H]3C(=O)C[C@]12C,inactive,inactive,inactive,–,–
CC(=O)OC(C)(C)CCC(=O)[C@](C)(O)[C@H]1[C@H](O)C[C@@]2(C)[C@@H]3CC=C4[C@@H](C[C@H](O)C(=O)C4(C)C)[C@]3(C)C(=O)C[C@]12C,inactive,inactive,inactive,–,–
CC(=O)[C@H]1[C@H](O)C[C@@]2(C)[C@@H]3CC=C4[C@@H](C[C@H](O)C(=O)C4(C)C)[C@]3(C)C(=O)C[C@]12C,inactive,inactive,inactive,–,–
CC(=O)OC(C)(C)/C=C/C(=O)[C@](C)(O)[C@H]1[C@H](O)C[C@@]2(C)[C@@H]3[C@@H](O)C=C4[C@@H](C[C@H](O)C(=O)C4(C)C)[C@]3(C)C(=O)C[C@]12C [7BETA-HYDROXYCUCURBITACIN B],–,–,inactive,3210,7590
CC(=O)[C@H]1[C@H](O)C[C@@]2(C)[C@@H]3CC=C4[C@@H](C[C@H](O[C@@H]5O[C@H](CO)[C@@H](O)[C@H](O)[C@H]5O)C(=O)C4(C)C)[C@]3(C)C(=O)C[C@]12C,inactive,inactive,inactive,–,–
C/C(=C\[C@@H]1C[C@](C)(O)[C@H]2[C@@H](C[C@@]3(C)[C@@H]4[C@@H](O)C=C5[C@@H](C[C@H](O)[C@H](O)C5(C)C)[C@]4(C)C(=O)C[C@]23C)O1)CO,inactive,inactive,inactive,–,–
CC(C)(O)CCC(=O)[C@](C)(O)[C@H]1[C@H](O)C[C@@]2(C)[C@@H]3CC=C4[C@@H](C[C@H](O)C(=O)C4(C)C)[C@]3(C)C(=O)C[C@]12C,inactive,inactive,inactive,–,–
CC(C)(O)/C=C/C(=O)[C@](C)(O)[C@H]1[C@H](O)C[C@@]2(C)[C@@H]3CC=C4[C@@H](C[C@H](O)C(=O)C4(C)C)[C@]3(CO)C(=O)C[C@]12C,inactive,inactive,inactive,–,–
CC(=O)OC(C)(C)/C=C/C(=O)[C@](C)(O)[C@H]1[C@H](O)C[C@@]2(C)[C@@H]3CC=C4[C@@H](C[C@H](O)C(=O)C4(C)C)[C@]3(CO)C(=O)C[C@]12C [CUCURBITACIN A],–,–,inactive,400,300
CC(C)(O)CCC(=O)[C@](C)(O)[C@H]1[C@H](O)C[C@@]2(C)[C@@H]3CC=C4[C@@H](CC(=O)[C@H](O)C4(C)C)[C@]3(C)C(=O)C[C@]12C,inactive,inactive,inactive,–,–
CC(C)(O)/C=C/C(=O)[C@](C)(O)[C@H]1[C@H](O)C[C@@]2(C)[C@@H]3CC=C4[C@@H](C[C@H](O[C@@H]5O[C@H](CO)[C@@H](O)[C@H](O)[C@H]5O)C(=O)C4(C)C)[C@]3(C)C(=O)C[C@]12C,inactive,inactive,inactive,–,–
CC(=O)OC(C)(C)CCC(=O)[C@](C)(O)[C@H]1[C@H](O)C[C@@]2(C)[C@@H]3CC=C4[C@@H](CC(=O)[C@H](O)C4(C)C)[C@]3(C)C(=O)C[C@]12C,inactive,inactive,inactive,–,–
CC(=O)OC(C)(C)/C=C/C(=O)[C@](C)(O)[C@H]1[C@H](O)C[C@@]2(C)[C@@H]3CC=C4[C@@H](C[C@H](O[C@@H]5O[C@H](CO)[C@@H](O)[C@H](O)[C@H]5O)C(=O)C4(C)C)[C@]3(C)C(=O)C[C@]12C,inactive,inactive,inactive,–,–
CC(=O)OC(C)(C)/C=C/C(=O)[C@](C)(O)[C@H]1[C@H](O)C[C@@]2(C)[C@@H]3CC=C4[C@@H](C[C@H](O[C@@H]5O[C@H](CO)[C@@H](O)[C@H](O)[C@H]5O)C(=O)C4(C)C)[C@]3(CO)C(=O)C[C@]12C,inactive,inactive,inactive,–,–
CC(=O)OC(C)(C)/C=C/C(=O)[C@](C)(O)[C@H]1[C@H](O)C[C@@]2(C)[C@@H]3CC=C4[C@H](C[C@H](O)C(=O)C4(C)C)[C@]3(C)C(=O)C[C@]12C [CUCURBITACIN B],–,–,–,10,8
CC1(C)C(=O)[C@@H](O)C[C@@H]2C1=CC[C@@H]1[C@@]2(C)C(=O)C[C@]2(C)[C@@H]([C@@](C)(O)C(=O)C[C@H](O)C(C)(C)O)[C@H](O)C[C@@]12C,inactive,inactive,inactive,–,–
